Reference: ChEMBL document CHEMBL1126292, “Selective beta 3-adrenergic agonists of brown adipose tissue and thermogenesis. 2. [4-[2-[(2-Hydroxy-3-phenoxypropyl)amino]ethoxy]phenoxy]acetamides” (J Med Chem, 1992)
Converted amounts (≈) assume the structure as drawn.

Assays:
[1] = biological target: Beta-3 adrenergic receptor (Rattus norvegicus) (UniProt P26255); assay: Stimulation of GDP binding against beta-3 adrenergic receptor in brown adipose tissue (BAT) mitochondria of rats after peroral administration (Dose necessary to produce 50% of the isoprenaline effect).
Chain of Beta-3 adrenergic receptor (Rattus norvegicus) (P26255 whole entry): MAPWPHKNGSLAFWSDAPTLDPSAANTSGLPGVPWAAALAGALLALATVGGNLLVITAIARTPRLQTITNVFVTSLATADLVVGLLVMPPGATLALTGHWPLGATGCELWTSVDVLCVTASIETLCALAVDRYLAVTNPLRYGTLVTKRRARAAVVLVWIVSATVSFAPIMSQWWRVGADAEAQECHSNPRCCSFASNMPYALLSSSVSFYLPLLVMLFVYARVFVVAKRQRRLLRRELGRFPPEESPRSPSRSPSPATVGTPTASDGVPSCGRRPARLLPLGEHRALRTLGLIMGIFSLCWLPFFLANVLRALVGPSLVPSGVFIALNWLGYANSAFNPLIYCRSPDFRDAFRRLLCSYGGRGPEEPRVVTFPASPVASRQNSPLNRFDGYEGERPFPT

[2] = tested on: Rattus norvegicus; assay: Ratio of the dose (D500, peroral administration) elevating the rat heart rate to 500 bpm and GDP ED50.; type: functional
[3] = Partition coefficient (logP); type: physicochemical; conditions: octanol/water
How it was run: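 log P is the octanol–water partition coefficient.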

[4] = Aqueous solubility at a pH 7; type: physicochemical; conditions: read-out: S
How it was run: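 Aqueous solubility was measured on the hydrochloride salts in aqueous buffer of 0.15 M sodium chloride and 0.01 M sodium dihydrogen phosphate at pH 7. Values are given in mg mL⁻¹.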

[5] = biological target: Beta-3 adrenergic receptor (Rattus norvegicus) (UniProt P26255); assay: Dose of the compound (peroral administration) to […] GDP binding against Beta-3 adrenergic receptor in brown adipose tissue(BAT mitochondria) of rats. [Dose necessary to produce 50% of the isoprenaline effect]

SMILES	GDP ED50 [1]	logP [3]	solubility [4]	GDP ED50 [5]	Selectivity index [2]
NC(=O)COc1ccc(OCCNCC(O)COc2ccccc2F)cc1 (centres undefined)	2.24 mg/kg				>10
CC(C)NC(=O)COc1ccc(OCCNCC(O)COc2ccccc2)cc1 (centres undefined)	0.4 mg/kg	2.4	900 µg/mL (≈ 2240 µM)		>100
O=C(COc1ccc(OCCNCC(O)COc2ccccc2)cc1)NCCCO (centres undefined)	0.47 mg/kg	0.5	36000 µg/mL (≈ 86000 µM)		>100
O=C(COc1ccc(OCCNCC(O)COc2ccccc2)cc1)NO (centres undefined)	0.5 mg/kg				>100
NNC(=O)COc1ccc(OCCNCC(O)COc2ccccc2)cc1 (centres undefined)	1.15 mg/kg				
O=C(COc1ccc(OCCNCC(O)COc2ccccc2)cc1)N1CCOCC1 (centres undefined)	0.54 mg/kg				>100
O=C(COc1ccc(OCCNCC(O)COc2ccccc2)cc1)NCc1ccccc1 (centres undefined)	0.25 mg/kg	3.2	40 µg/mL (≈ 88.8 µM)		>100
O=C(COc1ccc(OCCNCC(O)COc2ccccc2)cc1)NC1CC1 (centres undefined)	0.79 mg/kg				>50
O=C(COc1ccc(OCCNCC(O)COc2ccccc2)cc1)N1Cc2ccccc2C1 (centres undefined)	1.3 mg/kg				
O=C(COc1ccc(OCCNCC(O)COc2ccccc2)cc1)Nc1ccccc1 (centres undefined)	1.38 mg/kg				
CN(Cc1ccccc1)C(=O)COc1ccc(OCCNCC(O)COc2ccccc2)cc1 (centres undefined)	8.6 mg/kg				
COCCNC(=O)COc1ccc(OCCNCC(O)COc2ccccc2)cc1 (centres undefined)	0.24 mg/kg	1.7	11000 µg/mL (≈ 26300 µM)		>100
CCCNC(=O)COc1ccc(OCCNCC(O)COc2ccccc2)cc1 (centres undefined)		2.4	600 µg/mL (≈ 1490 µM)	0.2 mg/kg	>100
O=C(COc1ccc(OCCNCC(O)COc2ccccc2)cc1)NCc1ccco1 (centres undefined)	1.53 mg/kg				
O=C(COc1ccc(OCCNCC(O)COc2ccccc2)cc1)NOCc1ccccc1 (centres undefined)	0.48 mg/kg				
O=C(COc1ccc(OCCNCC(O)COc2ccccc2)cc1)NCCOc1ccccc1 (centres undefined)	0.72 mg/kg				>100

SMILES	GDP ED50 [1]	logP [3]	solubility [4]	GDP ED50 [5]	Selectivity index [2]
COCCCNC(=O)COc1ccc(OCCNCC(O)COc2ccccc2)cc1 (centres undefined)	0.83 mg/kg				>100
O=C(COc1ccc(OCCNCC(O)COc2ccccc2)cc1)NCCc1ccccc1 (centres undefined)	1.23 mg/kg				>50
CC(NC(=O)COc1ccc(OCCNCC(O)COc2ccccc2)cc1)c1ccccc1 (centres undefined)	0.96 mg/kg				>10
O=C(COc1ccc(OCCNCC(O)COc2ccccc2)cc1)N1CCc2ccccc2C1 (centres undefined)	0.44 mg/kg				>100
CCN(CC)C(=O)COc1ccc(OCCNCC(O)COc2ccccc2)cc1 (centres undefined)	1.16 mg/kg				33
O=C(COc1ccc(OCCNC[C@H](O)COc2ccccc2)cc1)NCCO	0.77 mg/kg				>50
CNC(=O)COc1ccc(OCCNCC(O)COc2ccccc2F)cc1 (centres undefined)	1.1 mg/kg				>50
CN(C)C(=O)COc1ccc(OCCNCC(O)COc2ccccc2)cc1 (centres undefined)	1.4 mg/kg				>50
COCC(C)NC(=O)COc1ccc(OCCNCC(O)COc2ccccc2)cc1 (centres undefined)	3.88 mg/kg				
COCCNC(=O)COc1ccc(OCCNC[C@H](O)COc2ccc(O)cc2)cc1	4.16 mg/kg				
O=C(COc1ccc(OCCNCC(O)COc2ccccc2)cc1)NCc1ccc(Cl)cc1 (centres undefined)	0.92 mg/kg				>50
CNC(=O)COc1cccc(OCCNCC(O)COc2ccccc2)c1 (centres undefined)	0.31 mg/kg				74
O=C(COc1ccc(OCCNCC(O)COc2ccccc2F)cc1)N1CCCCC1 (centres undefined)	7.9 mg/kg				
O=C(COc1ccc(OCCNCC(O)COc2ccccc2)cc1)NCCO (centres undefined)	0.67 mg/kg				>100
O=C(COc1ccc(OCCNCC(O)COc2ccccc2)cc1)N1CCCO1 (centres undefined)	0.49 mg/kg				
CNC(=O)COc1ccc(OCCNCC(O)COc2ccccc2)cc1 (centres undefined)	1.2 mg/kg				>50

More lines, main results first:

GDP ED50 [1]	logP [3]	solubility [4]	GDP ED50 [5]	SMILES	Selectivity index [2]
1.18 mg/kg				NC(=O)CNC(=O)COc1ccc(OCCNCC(O)COc2ccccc2)cc1 (centres undefined)	>50
0.69 mg/kg				O=C(COc1ccc(OCCNCC(O)COc2ccccc2)cc1)NCc1cccs1 (centres undefined)	
2.77 mg/kg				O=C(COc1ccc(OCCNCC(O)COc2ccccc2)cc1)NCc1ccc(Cl)cc1Cl (centres undefined)	
0.4 mg/kg	2.6	2000 µg/mL (≈ 4670 µM)		O=C(COc1ccc(OCCNCC(O)COc2ccccc2)cc1)N1CCCCC1 (centres undefined)	>100
69.9 mg/kg				COCCNC(=O)COc1ccc(OCCNC[C@@H](O)COc2ccccc2)cc1	
3.1 mg/kg				O=C(COc1ccc(OCCNCC(O)COc2ccccc2)cc1)NC1CCCC1 (centres undefined)	>10
0.3 mg/kg	1.1	400 µg/mL (≈ 1110 µM)		NC(=O)COc1ccc(OCCNCC(O)COc2ccccc2)cc1 (centres undefined)	>100
0.64 mg/kg				C=CCNC(=O)COc1ccc(OCCNCC(O)COc2ccccc2)cc1 (centres undefined)	>100
1.03 mg/kg				C=CCNC(=O)COc1ccc(OCC(C)NCC(O)COc2ccccc2)cc1 (centres undefined)	>20
1.7 mg/kg				CCC(C)NC(=O)COc1ccc(OCCNCC(O)COc2ccccc2)cc1 (centres undefined)	
3.2 mg/kg				CC(C)CNC(=O)COc1ccc(OCCNCC(O)COc2ccccc2)cc1 (centres undefined)	
0.34 mg/kg				COCCNC(=O)COc1ccc(OCCNC[C@H](O)COc2ccccc2)cc1	>100
1.8 mg/kg				O=C(COc1ccc(OCCNCC(O)COc2ccccc2)cc1)N1CCCC1 (centres undefined)	>50
1.5 mg/kg				CCCCNC(=O)COc1ccc(OCCNCC(O)COc2ccccc2)cc1 (centres undefined)	>100
0.85 mg/kg				CC(CO)NC(=O)COc1ccc(OCCNCC(O)COc2ccccc2)cc1.O (centres undefined)	>50
0.5 mg/kg				CCNC(=O)COc1ccc(OCCNCC(O)COc2ccccc2)cc1 (centres undefined)	>100
0.57 mg/kg				CNC(=O)COc1ccc(OCCNC[C@H](O)COc2ccccc2)cc1	>100
0.25 mg/kg				CNC(=O)COc1ccc(OCC(C)NCC(O)COc2ccccc2)cc1 (centres undefined)	>10
